Key:
K562 = assay: Antiproliferative activity against human K562 cells assessed as reduction in cell growth after 72 hrs by MTT assay; assay type: functional, cell-based; details: K562, 72 h
Summary of the method: (§1)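 Human HepG2, MCF-7, HCT-116 and K562 tumour cells plus normal L-02 hepatocytes and PBMCs were exposed to compounds for 72 h and growth was read by MTT. 5-Fu served as positive control. IC50 is the concentration inhibiting 50% of cell growth, given as mean ± standard deviation of three independent experiments.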

L02 = assay: Antiproliferative activity against human L02 cells assessed as reduction in cell growth after 72 hrs by MTT assay; assay type: functional, cell-based; details: L02, 72 h; summary of the method: as §1
HCT-116 = assay: Antiproliferative activity against human HCT116 cells assessed as reduction in cell growth after 72 hrs by MTT assay; assay type: functional, cell-based; details: HCT-116, 72 h; summary of the method: as §1
HepG2 = assay: Antiproliferative activity against human HepG2 cells assessed as reduction in cell growth after 72 hrs by MTT assay; assay type: functional, cell-based; details: HepG2, 72 h; summary of the method: as §1
PBMC = assay: Cytotoxicity against human PBMC assessed as reduction in cell growth after 72 hrs by MTT assay; assay type: cell-based; summary of the method: as §1
MCF7 = assay: Antiproliferative activity against human MCF7 cells assessed as reduction in cell growth after 72 hrs by MTT assay; assay type: functional, cell-based; details: MCF7, 72 h; summary of the method: as §1

**Q.** How did the IC50 (K562) turn out when CN1Cc2c(ccc3c2OCO3)[C@H]2[C@@H](OC(=O)CCCC(=O)NCCCOc3no[n+]([O-])c3S(=O)(=O)c3ccccc3)Cc3cc4c(cc3[C@H]21)OCO4 was run?
**A.** The IC50 was 3.18 µM.

**Q.** And the IC50 (L02)?
**A.** Its IC50 is 19.9 µM.

**Q.** And the IC50 (HCT-116)?
**A.** Its IC50 is 7.25 µM.

**Q.** What about the IC50 (HepG2) of the same molecule?
**A.** The IC50 was 10.7 µM.

**Q.** What about the IC50 (PBMC) of the same molecule?
**A.** The IC50 was greater than 40 µM.

**Q.** And the IC50 (MCF7)?
**A.** Its IC50 is 5.29 µM.

**Q.** Which IC50 (K562) does the source give for CN1Cc2c(ccc3c2OCO3)[C@H]2[C@@H](OC(=O)CCC(=O)OCCOCCOc3no[n+]([O-])c3S(=O)(=O)c3ccccc3)Cc3cc4c(cc3[C@H]21)OCO4 here?
**A.** The IC50 was 4.52 µM.

**Q.** And the IC50 (L02)?
**A.** Its IC50 is 23.9 µM.

**Q.** And the IC50 (HCT-116)?
**A.** Its IC50 is 8.68 µM.

**Q.** What about the IC50 (HepG2) of the same molecule?
**A.** Its IC50 is 8.65 µM.

**Q.** And the IC50 (PBMC)?
**A.** Its IC50 is greater than 40 µM.

**Q.** And the IC50 (MCF7)?
**A.** Its IC50 is 8.92 µM.

**Q.** Which IC50 (K562) does the source give for CN1Cc2c(ccc3c2OCO3)[C@H]2[C@@H](OC(=O)CCCC(=O)OCCCCOc3no[n+]([O-])c3S(=O)(=O)c3ccccc3)Cc3cc4c(cc3[C@H]21)OCO4 here?
**A.** Its IC50 is 6.14 µM.

**Q.** What about the IC50 (L02) of the same molecule?
**A.** The IC50 was greater than 40 µM.

**Q.** What about the IC50 (HCT-116) of the same molecule?
**A.** The IC50 was 19.1 µM.

**Q.** And the IC50 (HepG2)?
**A.** The IC50 was 19.6 µM.

**Q.** And the IC50 (PBMC)?
**A.** The IC50 was greater than 40 µM.

**Q.** What about the IC50 (MCF7) of the same molecule?
**A.** The IC50 was 6.81 µM.

**Q.** CN1Cc2c(ccc3c2OCO3)[C@H]2[C@@H](OC(=O)CCCC(=O)NCCOc3no[n+]([O-])c3S(=O)(=O)c3ccccc3)Cc3cc4c(cc3[C@H]21)OCO4 was tested. Which IC50 (K562) did it give?
**A.** Its IC50 is 12.1 µM.

**Q.** What about the IC50 (L02) of the same molecule?
**A.** The IC50 was greater than 40 µM.

**Q.** What about the IC50 (HCT-116) of the same molecule?
**A.** Its IC50 is greater than 40 µM.

**Q.** What about the IC50 (HepG2) of the same molecule?
**A.** The IC50 was 26.4 µM.

**Q.** And the IC50 (PBMC)?
**A.** Its IC50 is greater than 40 µM.

**Q.** And the IC50 (MCF7)?
**A.** The IC50 was 14.6 µM.

**Q.** Which results are given for CC(CNC(=O)CCCC(=O)O[C@H]1Cc2cc3c(cc2[C@@H]2[C@H]1c1ccc4c(c1CN2C)OCO4)OCO3)Oc1no[n+]([O-])c1S(=O)(=O)c1ccccc1 (stereo partly specified)?
**A.** IC50 (K562): 2.68 µM; IC50 (L02): 23.4 µM; IC50 (HCT-116): 12.2 µM; IC50 (HepG2): 7.59 µM; IC50 (PBMC): > 40 µM; IC50 (MCF7): 4.92 µM

**Q.** How did the IC50 (K562) turn out when CN1Cc2c(ccc3c2OCO3)[C@H]2[C@@H](OC(=O)CCC(=O)OCC#CCOc3no[n+]([O-])c3S(=O)(=O)c3ccccc3)Cc3cc4c(cc3[C@H]21)OCO4 was run?
**A.** The IC50 was 3.78 µM.

**Q.** What about the IC50 (L02) of the same molecule?
**A.** Its IC50 is 28.2 µM.

**Q.** What about the IC50 (HCT-116) of the same molecule?
**A.** Its IC50 is 23.5 µM.

**Q.** What about the IC50 (HepG2) of the same molecule?
**A.** The IC50 was 14.4 µM.

**Q.** And the IC50 (PBMC)?
**A.** The IC50 was greater than 40 µM.

**Q.** What about the IC50 (MCF7) of the same molecule?
**A.** The IC50 was 5.41 µM.

**Q.** With CC(CNC(=O)CCC(=O)O[C@H]1Cc2cc3c(cc2[C@@H]2[C@H]1c1ccc4c(c1CN2C)OCO4)OCO3)Oc1no[n+]([O-])c1S(=O)(=O)c1ccccc1 (stereo partly specified) as the molecule, how does the IC50 (K562) read?
**A.** The IC50 was 6.94 µM.

**Q.** What about the IC50 (L02) of the same molecule?
**A.** Its IC50 is greater than 40 µM.

**Q.** And the IC50 (HCT-116)?
**A.** The IC50 was 16.4 µM.

**Q.** And the IC50 (HepG2)?
**A.** The IC50 was 19.4 µM.

**Q.** What about the IC50 (PBMC) of the same molecule?
**A.** The IC50 was greater than 40 µM.

**Q.** What about the IC50 (MCF7) of the same molecule?
**A.** Its IC50 is 8.37 µM.

**Q.** Which IC50 (K562) does the source give for CN1Cc2c(ccc3c2OCO3)[C@H]2[C@@H](OC(=O)CCC(=O)NCCCOc3no[n+]([O-])c3S(=O)(=O)c3ccccc3)Cc3cc4c(cc3[C@H]21)OCO4 here?
**A.** Its IC50 is 9.8 µM.

**Q.** What about the IC50 (L02) of the same molecule?
**A.** Its IC50 is 36.5 µM.

**Q.** What about the IC50 (HCT-116) of the same molecule?
**A.** The IC50 was 17.3 µM.

**Q.** What about the IC50 (HepG2) of the same molecule?
**A.** Its IC50 is 16.8 µM.

**Q.** What about the IC50 (PBMC) of the same molecule?
**A.** Its IC50 is greater than 40 µM.

**Q.** What about the IC50 (MCF7) of the same molecule?
**A.** The IC50 was 13.6 µM.

**Q.** With CN1Cc2c(ccc3c2OCO3)[C@H]2[C@@H](OC(=O)CCC(=O)OCCCOc3no[n+]([O-])c3S(=O)(=O)c3ccccc3)Cc3cc4c(cc3[C@H]21)OCO4 as the molecule, how does the IC50 (K562) read?
**A.** Its IC50 is 3.08 µM.

**Q.** And the IC50 (L02)?
**A.** The IC50 was 14.6 µM.

**Q.** What about the IC50 (HCT-116) of the same molecule?
**A.** The IC50 was 15.7 µM.

**Q.** And the IC50 (HepG2)?
**A.** Its IC50 is 10.5 µM.

**Q.** And the IC50 (PBMC)?
**A.** The IC50 was greater than 40 µM.

**Q.** And the IC50 (MCF7)?
**A.** The IC50 was 3.68 µM.

**Q.** CN1Cc2c(ccc3c2OCO3)[C@H]2[C@@H](OC(=O)CCC(=O)NCCOc3no[n+]([O-])c3S(=O)(=O)c3ccccc3)Cc3cc4c(cc3[C@H]21)OCO4 was tested. Which IC50 (K562) did it give?
**A.** Its IC50 is 3.17 µM.

**Q.** And the IC50 (L02)?
**A.** Its IC50 is 27.7 µM.

**Q.** And the IC50 (HCT-116)?
**A.** The IC50 was 11.5 µM.

**Q.** What about the IC50 (HepG2) of the same molecule?
**A.** Its IC50 is 11.4 µM.

**Q.** What about the IC50 (PBMC) of the same molecule?
**A.** Its IC50 is greater than 40 µM.

**Q.** What about the IC50 (MCF7) of the same molecule?
**A.** The IC50 was 7.94 µM.

**Q.** What does the source list for CN1Cc2c(ccc3c2OCO3)[C@H]2[C@@H](OC(=O)CCCC(=O)OCCCCCCOc3no[n+]([O-])c3S(=O)(=O)c3ccccc3)Cc3cc4c(cc3[C@H]21)OCO4?
**A.** IC50 (K562): 9.59 µM; IC50 (L02): > 40 µM; IC50 (HCT-116): > 40 µM; IC50 (HepG2): > 40 µM; IC50 (PBMC): > 40 µM; IC50 (MCF7): 13.2 µM

**Q.** How did the IC50 (K562) turn out when CN1Cc2c(ccc3c2OCO3)[C@@H]2[C@H]1c1cc3c(cc1C[C@@H]2O)OCO3 [CHELIDONINE] was run?
**A.** Its IC50 is 17.7 µM.

**Q.** And the IC50 (L02)?
**A.** The IC50 was greater than 40 µM.

**Q.** What about the IC50 (HCT-116) of the same molecule?
**A.** The IC50 was greater than 40 µM.

**Q.** And the IC50 (HepG2)?
**A.** Its IC50 is greater than 40 µM.

**Q.** And the IC50 (PBMC)?
**A.** Its IC50 is greater than 40 µM.

**Q.** What about the IC50 (MCF7) of the same molecule?
**A.** Its IC50 is greater than 40 µM.

**Q.** For CN1Cc2c(ccc3c2OCO3)[C@H]2[C@@H](OC(=O)CCC(=O)OCCCCOc3no[n+]([O-])c3S(=O)(=O)c3ccccc3)Cc3cc4c(cc3[C@H]21)OCO4, which IC50 (K562) is on record?
**A.** The IC50 was 2.91 µM.

**Q.** And the IC50 (L02)?
**A.** Its IC50 is 19.7 µM.

**Q.** And the IC50 (HCT-116)?
**A.** Its IC50 is 8.27 µM.

**Q.** What about the IC50 (HepG2) of the same molecule?
**A.** The IC50 was 6.39 µM.

**Q.** What about the IC50 (PBMC) of the same molecule?
**A.** The IC50 was greater than 40 µM.

**Q.** And the IC50 (MCF7)?
**A.** The IC50 was 4.78 µM.

**Q.** What does the source list for CN1Cc2c(ccc3c2OCO3)[C@H]2[C@@H](OC(=O)CCCC(=O)OCCOCCOc3no[n+]([O-])c3S(=O)(=O)c3ccccc3)Cc3cc4c(cc3[C@H]21)OCO4?
**A.** IC50 (K562): 2.6 µM; IC50 (L02): 16.5 µM; IC50 (HCT-116): 8.47 µM; IC50 (HepG2): 6.55 µM; IC50 (PBMC): > 40 µM; IC50 (MCF7): 6.55 µM

**Q.** How did the IC50 (K562) turn out when CN1Cc2c(ccc3c2OCO3)[C@H]2[C@@H](OC(=O)CCC(=O)OCCCCCCOc3no[n+]([O-])c3S(=O)(=O)c3ccccc3)Cc3cc4c(cc3[C@H]21)OCO4 was run?
**A.** The IC50 was 7.61 µM.

**Q.** And the IC50 (L02)?
**A.** Its IC50 is greater than 40 µM.

**Q.** What about the IC50 (HCT-116) of the same molecule?
**A.** Its IC50 is 16.6 µM.

**Q.** And the IC50 (HepG2)?
**A.** Its IC50 is 9.45 µM.

**Q.** And the IC50 (PBMC)?
**A.** The IC50 was greater than 40 µM.

**Q.** And the IC50 (MCF7)?
**A.** The IC50 was 7.94 µM.

**Q.** How did the IC50 (K562) turn out when O=c1[nH]cc(F)c(=O)[nH]1 [FLUOROURACIL] was run?
**A.** Its IC50 is 3.94 µM.

**Q.** What about the IC50 (L02) of the same molecule?
**A.** The IC50 was greater than 40 µM.

**Q.** What about the IC50 (HCT-116) of the same molecule?
**A.** The IC50 was 6.86 µM.

**Q.** And the IC50 (HepG2)?
**A.** Its IC50 is 32.6 µM.

**Q.** And the IC50 (PBMC)?
**A.** Its IC50 is greater than 40 µM.

**Q.** And the IC50 (MCF7)?
**A.** Its IC50 is 26.7 µM.

Reference: ChEMBL document CHEMBL4610039, “Design, synthesis and apoptosis-related antiproliferative activities of chelidonine derivatives” (Bioorg Med Chem Lett, 2020)
